In ChEMBL document CHEMBL1128440 (J Med Chem, 1995):

Experiments:
[1] = Partition coefficient (logP); format: physicochemical; conditions: octanol/water; read-out: logP
In short: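 log P(o/w) (octanol/water) estimated by a reversed-phase HPLC method.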

[2] = target: T1, Progesterone receptor (Homo sapiens) (UniProt P06401); test: Binding selectivity index as the ratio of RBA value to that of NSB value.
T1 sequence (whole entry): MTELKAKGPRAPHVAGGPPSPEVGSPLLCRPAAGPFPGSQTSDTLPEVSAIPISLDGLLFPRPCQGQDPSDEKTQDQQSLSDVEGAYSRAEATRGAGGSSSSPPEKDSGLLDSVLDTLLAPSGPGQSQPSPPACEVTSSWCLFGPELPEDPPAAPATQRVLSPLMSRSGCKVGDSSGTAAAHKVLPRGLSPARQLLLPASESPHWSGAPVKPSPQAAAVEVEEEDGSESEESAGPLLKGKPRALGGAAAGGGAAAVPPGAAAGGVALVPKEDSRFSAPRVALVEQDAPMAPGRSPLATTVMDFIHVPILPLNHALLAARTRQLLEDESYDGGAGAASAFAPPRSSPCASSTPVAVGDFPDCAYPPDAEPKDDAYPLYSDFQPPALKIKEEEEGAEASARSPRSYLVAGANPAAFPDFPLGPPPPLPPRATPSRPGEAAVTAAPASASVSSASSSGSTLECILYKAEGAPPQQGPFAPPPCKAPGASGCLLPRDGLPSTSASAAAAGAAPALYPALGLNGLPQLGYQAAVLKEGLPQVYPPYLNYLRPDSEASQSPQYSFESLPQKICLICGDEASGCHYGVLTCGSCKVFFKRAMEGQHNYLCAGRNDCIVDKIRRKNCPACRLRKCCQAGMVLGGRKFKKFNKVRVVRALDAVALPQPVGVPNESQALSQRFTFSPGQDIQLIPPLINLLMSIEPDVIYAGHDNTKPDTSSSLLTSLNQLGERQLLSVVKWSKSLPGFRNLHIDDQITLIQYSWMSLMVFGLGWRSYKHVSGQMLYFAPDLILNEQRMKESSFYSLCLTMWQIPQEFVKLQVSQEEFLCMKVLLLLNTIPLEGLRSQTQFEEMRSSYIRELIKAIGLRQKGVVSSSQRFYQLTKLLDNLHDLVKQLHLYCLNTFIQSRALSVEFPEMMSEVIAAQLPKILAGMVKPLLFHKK
In short: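 BSI calculated as the ratio of RBA to NSB.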

[3] = species: Rattus norvegicus; test: Tissue biodistribution into estrogen-primed immature female rat bone at 1 hr time interval; format: ADME, organism-based, Bone element; conditions: in vivo
In short: (§1)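 Immature female Sprague-Dawley rats (25 days old, ≈50 g, five per time point) primed with estradiol, 5 μg sc daily for 2 days in 50% ethanol/sunflower seed oil, used 24 h after the last injection. The 18F-labeled ligand was given iv by tail vein in 10% ethanol/saline. Decapitated at 1 or 3 h; blood and organs weighed and gamma-counted. Reported as %ID/g ± SD, n = 5.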

[4] = species: Rattus norvegicus; test: Tissue biodistribution into estrogen-primed immature female rat liver at 1 hr time interval; format: ADME, organism-based; conditions: in vivo; in short: as §1
[5] = species: Rattus norvegicus; test: Tissue biodistribution into estrogen-primed immature female rat fat at 1 hr blocked time interval; format: ADME, organism-based, Adipose tissue; conditions: in vivo; in short: as §1
[6] = species: Rattus norvegicus; test: Tissue biodistribution into estrogen-primed immature female rat bone at 3 hr time interval; format: ADME, organism-based, Bone element; conditions: in vivo; in short: as §1
[7] = species: Rattus norvegicus; test: Tissue biodistribution into estrogen-primed immature female rat brain at 3 hr time interval; format: ADME, organism-based; conditions: in vivo; in short: as §1
[8] = species: Rattus norvegicus; test: Tissue biodistribution into estrogen-primed immature female rat liver at 1 hr low time interval; format: ADME, organism-based; conditions: in vivo; in short: as §1
[9] = species: Rattus norvegicus; test: Tissue biodistribution into estrogen-primed immature female rat uterus/blood at 1 hr time interval; format: ADME, organism-based; conditions: in vivo; in short: as §1
[10] = species: Rattus norvegicus; test: Tissue biodistribution into estrogen-primed immature female rat blood at 1 hr blocked time interval; format: ADME, organism-based; conditions: in vivo; in short: as §1
[11] = species: Rattus norvegicus; test: Tissue biodistribution into estrogen-primed immature female rat uterus/blood at 1 hr low time interval; format: ADME, organism-based; conditions: in vivo; in short: as §1
[12] = species: Rattus norvegicus; test: Tissue biodistribution into estrogen-primed immature female rat brain at 1 hr time interval; format: ADME, organism-based; conditions: in vivo; in short: as §1
[13] = species: Rattus norvegicus; test: Tissue biodistribution into estrogen-primed immature female rat uterus at 3 hr time interval; format: ADME, organism-based; conditions: in vivo; in short: as §1
[14] = species: Rattus norvegicus; test: Tissue biodistribution into estrogen-primed immature female rat lung at 1 hr blocked time interval; format: ADME, organism-based; conditions: in vivo; in short: as §1
[15] = species: Rattus norvegicus; test: Tissue biodistribution into estrogen-primed immature female rat uterus at 1 hr time interval; format: ADME, organism-based; conditions: in vivo; in short: as §1
[16] = species: Rattus norvegicus; test: Tissue biodistribution into estrogen-primed immature female rat fat at 1 hr time interval; format: ADME, organism-based, Adipose tissue; conditions: in vivo; in short: as §1
[17] = species: Rattus norvegicus; test: Tissue biodistribution into estrogen-primed immature female rat muscle at 1 hr blocked time interval; format: ADME, organism-based; conditions: in vivo; in short: as §1
[18] = species: Rattus norvegicus; test: Tissue biodistribution into estrogen-primed immature female rat uterus/blood at 3 hr time interval; format: ADME, organism-based; conditions: in vivo; in short: as §1
[19] = species: Rattus norvegicus; test: Tissue biodistribution into estrogen-primed immature female rat blood at 3 hr time interval; format: ADME, organism-based; conditions: in vivo; in short: as §1
[20] = species: Rattus norvegicus; test: Tissue biodistribution into estrogen-primed immature female rat kidney at 1 hr time interval; format: ADME, organism-based; conditions: in vivo; in short: as §1
[21] = species: Rattus norvegicus; test: Tissue biodistribution into estrogen-primed immature female rat muscle at 3 hr time interval; format: ADME, organism-based; conditions: in vivo; in short: as §1
[22] = species: Rattus norvegicus; test: Tissue biodistribution into estrogen-primed immature female rat brain at 1 hr blocked time interval; format: ADME, organism-based; conditions: in vivo; in short: as §1
[23] = species: Rattus norvegicus; test: Tissue biodistribution into estrogen-primed immature female rat uterus/muscle at 1 hr time interval; format: ADME, organism-based; conditions: in vivo
[24] = species: Rattus norvegicus; test: Tissue biodistribution into estrogen-primed immature female rat liver at 1 hr blocked time interval; format: ADME, organism-based; conditions: in vivo; in short: as §1
[25] = species: Rattus norvegicus; test: Tissue biodistribution into estrogen-primed immature female rat kidney at 1 hr blocked time interval; format: ADME, organism-based; conditions: in vivo; in short: as §1
[26] = species: Rattus norvegicus; test: Tissue biodistribution into estrogen-primed immature female rat lung at 1 hr time interval; format: ADME, organism-based; conditions: in vivo; in short: as §1
[27] = species: Rattus norvegicus; test: Tissue biodistribution into estrogen-primed immature female rat bone at 1 hr low time interval; format: ADME, organism-based, Bone element; conditions: in vivo; in short: as §1
[28] = species: Rattus norvegicus; test: Tissue biodistribution into estrogen-primed immature female rat brain at 1 hr low time interval; format: ADME, organism-based; conditions: in vivo; in short: as §1
[29] = species: Rattus norvegicus; test: Tissue biodistribution into estrogen-primed immature female rat uterus/muscle at 1 hr blocked time interval; format: ADME, organism-based; conditions: in vivo; in short: as §1
[30] = species: Rattus norvegicus; test: Tissue biodistribution into estrogen-primed immature female rat fat at 1 hr low time interval; format: ADME, organism-based, Adipose tissue; conditions: in vivo; in short: as §1
[31] = species: Rattus norvegicus; test: Tissue biodistribution into estrogen-primed immature female rat bone at 1 hr blocked time interval; format: ADME, organism-based, Bone element; conditions: in vivo; in short: as §1
[32] = species: Rattus norvegicus; test: Tissue biodistribution into estrogen-primed immature female rat uterus/muscle at 3 hr time interval; format: ADME, organism-based; conditions: in vivo
[33] = species: Rattus norvegicus; test: Tissue biodistribution into estrogen-primed immature female rat kidney at 1 hr low time interval; format: ADME, organism-based; conditions: in vivo; in short: as §1
[34] = species: Rattus norvegicus; test: Tissue biodistribution into estrogen-primed immature female rat blood at 1 hr time interval; format: ADME, organism-based; conditions: in vivo; in short: as §1
[35] = species: Rattus norvegicus; test: Tissue biodistribution into estrogen-primed immature female rat liver at 3 hr time interval; format: ADME, organism-based; conditions: in vivo; in short: as §1
[36] = species: Rattus norvegicus; test: Tissue biodistribution into estrogen-primed immature female rat uterus/blood at 1 hr blocked time interval; format: ADME, organism-based; conditions: in vivo; in short: as §1
[37] = target: T1, Progesterone receptor (Homo sapiens); test: Nonspecific binding affinity against progesterone receptor was estimated relative to compound R5020
[38] = species: Rattus norvegicus; test: Tissue biodistribution into estrogen-primed immature female rat muscle at 1 hr time interval; format: ADME, organism-based; conditions: in vivo; in short: as §1
[39] = species: Rattus norvegicus; test: Tissue biodistribution into estrogen-primed immature female rat blood at 1 hr low time interval; format: ADME, organism-based; conditions: in vivo; in short: as §1
[40] = species: Rattus norvegicus; test: Tissue biodistribution into estrogen-primed immature female rat ovaries at 1 hr blocked time interval; format: ADME, organism-based; conditions: in vivo; in short: as §1
[41] = species: Rattus norvegicus; test: Tissue biodistribution into estrogen-primed immature female rat ovaries at 1 hr time interval; format: ADME, organism-based, Female gonad; conditions: in vivo; in short: as §1
[42] = species: Rattus norvegicus; test: Tissue biodistribution into estrogen-primed immature female rat uterus at 1 hr blocked time interval; format: ADME, organism-based; conditions: in vivo; in short: as §1
[43] = species: Rattus norvegicus; test: Tissue biodistribution into estrogen-primed immature female rat uterus/muscle at 1 hr low time interval; format: ADME, organism-based; conditions: in vivo; in short: as §1
[44] = species: Rattus norvegicus; test: Tissue biodistribution into estrogen-primed immature female rat kidney at 3 hr time interval; format: ADME, organism-based; conditions: in vivo; in short: as §1
[45] = species: Rattus norvegicus; test: Tissue biodistribution into estrogen-primed immature female rat muscle at 1 hr low time interval; format: ADME, organism-based; conditions: in vivo; in short: as §1
[46] = species: Rattus norvegicus; test: Tissue biodistribution into estrogen-primed immature female rat ovaries at 3 hr time interval; format: ADME, organism-based, Female gonad; conditions: in vivo; in short: as §1
[47] = species: Rattus norvegicus; test: Tissue biodistribution into estrogen-primed immature female rat lung at 1 hr low time interval; format: ADME, organism-based; conditions: in vivo; in short: as §1
[48] = target: T1, Progesterone receptor (Homo sapiens); test: Relative binding affinity against progesterone receptor at 0 degree Celsius determined in a competitive radiometric binding assay (R5020=100%).
In short: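 Competitive radiometric binding at 0 °C against tritium-labeled R5020 as the standard (RBA = 100). Values are the average of two experiments.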

[49] = species: Rattus norvegicus; test: Tissue biodistribution into estrogen-primed immature female rat fat at 3 hr time interval; format: ADME, organism-based, Adipose tissue; conditions: in vivo; in short: as §1
[50] = species: Rattus norvegicus; test: Tissue biodistribution into estrogen-primed immature female rat ovaries at 1 hr low time interval; format: ADME, organism-based, Female gonad; conditions: in vivo; in short: as §1
[51] = species: Rattus norvegicus; test: Tissue biodistribution into estrogen-primed immature female rat uterus at 1 hr low time interval; format: ADME, organism-based; conditions: in vivo; in short: as §1
[52] = species: Rattus norvegicus; test: Tissue biodistribution into estrogen-primed immature female rat lung at 3 hr time interval; format: ADME, organism-based; conditions: in vivo; in short: as §1

CC1(c2ccco2)O[C@@H]2CC3C4CCC5=CC(=O)CC[C@@H]5C4CC[C@]3(C)[C@]2(C(=O)CF)O1 (some centres not stated)
logP [1]: 4.13 | BSI [2]: 159 | Injected dose/g [3]: 1.15% | Injected dose/g [4]: 1.26% | Injected dose/g [5]: 3.48% | Injected dose/g [6]: 1.51% | Injected dose/g [7]: 0.19% | Injected dose/g [8]: 0.68% | Uterus to blood concentration ratio [9]: 20.09% | Injected dose/g [10]: 0.6% | Injected dose/g [11]: 10% | Injected dose/g [12]: 0.58% | Injected dose/g [13]: 8.65% | Injected dose/g [14]: 1.16% | Injected dose/g [15]: 6.51% | Injected dose/g [16]: 2.86% | Injected dose/g [17]: 0.54% | uterus/blood ratio [18]: 71.1 | Injected dose/g [19]: 0.14% | Injected dose/g [20]: 1.59% | Injected dose/g [21]: 0.2% | Injected dose/g [22]: 0.49% | Uterus to muscle uptake ratio [23]: 12.07% | Injected dose/g [24]: 1.52% | Injected dose/g [25]: 1.84% | Injected dose/g [26]: 1.92% | Injected dose/g [27]: 0.84% | Injected dose/g [28]: 0.34% | uterus/muscle ratio [29]: 2.68 | Injected dose/g [30]: 1.86% | Injected dose/g [31]: 1.29% | ratio [32]: 53.1 | Injected dose/g [33]: 0.97% | Injected dose/g [34]: 0.32% | Injected dose/g [35]: 1.61% | uterus/blood ratio [36]: 2.47 | NSB [37]: 1.09 | Injected dose/g [38]: 0.64% | Injected dose/g [39]: 0.35% | Injected dose/g [40]: 1.52% | Injected dose/g [41]: 3.04% | Injected dose/g [42]: 1.43% | Injected dose/g [43]: 12.09% | Injected dose/g [44]: 0.76% | Injected dose/g [45]: 0.25% | Injected dose/g [46]: 2.66% | Injected dose/g [47]: 1.23% | RBA [48]: 173 | Injected dose/g [49]: 4.16% | Injected dose/g [50]: 1.58% | Injected dose/g [51]: 3.46% | Injected dose/g [52]: 0.27%
